Compound activity as filed in PubChem.
An excerpt weighted towards active compounds, which were near 1.8% of everything screened.
MC4R antagonist – MC4R antagonists of cAMP signaling, primary screen, cell-based, TR-FRET, antagonist arm of biased-ligand search; Melanocortin receptor 4 (Homo sapiens), P32245; MC4R-expressing cells, MTII-stimulated cAMP, LANCE TR-FRET; inhibition, % at 6.5 µM; actives 0.48% (n = 360,000); AID 540295, 2011;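 active means inhibition above its plate's cutoff, the mean of tested wells on that plate plus 3 SD, cut at about 29% in these data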;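 further: 0% = Melanotan II alone and 100% = Melanotan II plus saturating MCL0020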
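material = U2OS cells stably expressing human melanocortin 4 receptor (MC4R) | also added = Melanotan II challenge | dosing = single nominal compound dose of 6.5 µM | detection = TR-FRET with Eu-cAMP and labeled anti-cAMP, 671 nm | replication = singlicate | timing = compound 30 min, challenge 1 h, detection 1 h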
TLR9-MyD88 inh – inhibitors of TLR9-MyD88 association in cells, primary screen, cell-based, CHO, BLA complementation, fluorescence. CCF4 FRET ratio. inhibition, % at 4.98 µM. actives 0.21% (n = 340,000);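 active means inhibition above the mean over all tested compounds plus 3 SD, cut at about 21% in these data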;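 further: 0% = DMSO only wells and 100% = clavulanate BLA inhibitor control wells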
MC4R ag barr – MC4R agonists recruiting beta-arrestin, primary screen, cell-based, luminescence, agonist arm of biased-ligand search; activation, % at 8.9 µM; U2OS MC4R beta-arrestin complementation; percent of melanotan II response, DMSO zero; actives 0.98% (n = 360,000); AID 540308, 2011;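 active means activation above a per-plate cutoff, the mean activation of sample wells on that plate plus 3 SD, cut at about 8% in these data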
TLR4-MyD88 BLA – inhibitors of TLR4-MyD88 association in cells, primary screen, cell-based, HeLa CL3-4, BLA complementation, FRET ratio; inhibition, % at 8.4 µM; actives 0.18% (n = 200,000); HeLa CL3-4 TLR4/MyD88 BLA complementation; Toll-like receptor 4 (Homo sapiens) + Myeloid differentiation primary response protein …; in the data active means inhibition above about 25%;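 further: 0% = vehicle and 100% = reference inhibitor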
NOD2-RIPK2 inh – NOD2-RIPK2 binding disruptors in cells, primary screen, fluorescence, CHO cells, BLA complementation; Receptor-interacting serine/threonine-protein kinase 2 (Homo sapiens), O43353; CCF4 ratio; inhibition, % at 4.98 µM; actives 0.38% (n = 360,000); AID 624267, 2012; in the data active means inhibition above about 21%;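 further: 0% = vehicle only and 100% = reference blocker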
TLR9-MyD88 conf – TLR9-MyD88 association inhibitors, retest, confirmation, cell-based, CHO, BLA complementation, fluorescence, triplicate. shares compounds with TLR9-MyD88 inh. CCF4 FRET ratio. inhibition, % at 4.98 µM. actives 51% (n = 680). AID 540250, 2011;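 active means mean inhibition across three repeats above about 21% taken from the earlier screen, limit read from the data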;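 further: blue over green emission ratio reports constitutive TLR9 MyD88 association via BLA complementation; 0% = DMSO vehicle wells and 100% = clavulanate BLA inhibitor wells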
BLA counter-1 – beta-lactamase reporter inhibitors in CHO cells, artefact control for TLR9-MyD88 binding inhibitor project, cell-based, fluorescence | inhibition, % at 4.98 µM | AID 540251, 2011 | shares compounds with TLR9-MyD88 inh | actives 7% (n = 680) | CHO-BLA cells, CCF4 FRET ratio, BLA reporter;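 active means mean inhibition above a 50% cutoff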;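 further: counterscreen of TLR9-MyD88 hits on CMV-driven BLA in CHO-K1 cells; 0% = DMSO alone and 100% = clavulanate blocking BLA; higher means less blue over green ratio so more BLA blockade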
TLR9 CHO tox – CHO cell viability loss – luminescence, single concentration, cytotoxicity control for TLR9-MyD88 binding inhibitor project. shares compounds with TLR9-MyD88 inh. TLR9-MyD88 CHO cells cytotoxicity. inhibition, % at 4.98 µM. actives 39% (n = 680). AID 588336, 2011; in the data active means inhibition above about 11%
cAMP nonselect – nonselective cAMP signaling inhibitors, parental cells, counter-screen for MC4R biased antagonist project, cell-based, TR-FRET, U2OS, forskolin, triplicate; shares compounds with MC4R antagonist; AID 602193, 2012; actives 26% (n = 1,600); inhibition, % at 6.5 µM; LANCE TR-FRET;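 active means mean inhibition over triplicates above the low-control well mean plus 3 SD, set per campaign, cut at about 13% in these data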;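 further: signal is single emission at 671 nm which falls as cellular cAMP rises; 0% = forskolin-stimulated wells and 100% = buffer without forskolin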
MC4R antag conf – MC4R cAMP antagonists, retest, confirmation, cell-based, TR-FRET. shares compounds with MC4R antagonist. MC4R-expressing cells, MTII-stimulated cAMP. inhibition, % at 6.5 µM. actives 27% (n = 1,600); in the data active means inhibition above about 29%;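 further: 0% = agonist stimulated wells alone and 100% = agonist stimulated wells plus saturating reference antagonist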
MC4R barr ag – MC4R beta-arrestin agonists, retest, confirmation, cell-based, luminescence, U2OS; U2OS MC4R beta-arrestin recruitment; scaled DMSO 0%, Melanotan II 100%; shares compounds with MC4R ag barr; actives 31% (n = 2,400); activation, % at 8.9 µM; AID 602192, 2012;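 active means mean activation across replicates above the hit cutoff set in the earlier primary screen, cut at about 8% in these data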
MOR-DOR barr ag – agonists of MOR-DOR heterodimerization, counter-screen for MC4R biased agonist project, cell-based, luminescence; actives 5.8% (n = 2,400); U2OS PathHunter beta-arrestin, beta-gal luminescence; percent of deltorphin B response, DMSO zero; activation, % at 9.2 µM; shares compounds with MC4R ag barr;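 active means mean activation across replicates exceeds the hit threshold derived in the earlier primary screen, cut at about 18% in these data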;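 further: 100% = deltorphin B at 0.9 µM final and 0% = DMSO alone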
NOD2 RIPK2 conf – NOD2-RIPK2 binding disruptors, retest, confirmation, fluorescence, CHO cells, BLA complementation, triplicate; shares compounds with NOD2-RIPK2 inh; CCF4 FRET; inhibition, % at 4.98 µM; actives 70% (n = 1,200);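 active means mean inhibition across replicates above a set limit taken from the earlier primary screen, cut at about 21% in these data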;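 further: 0% = DMSO-only wells and the high end = clavulanate BLA-blocked wells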
BLA counter-2 – NOD2-RIPK2 counterscreen BLA reporter activity. shares compounds with NOD2-RIPK2 inh. CHO BLA reporter, CCF4 FRET ratio. inhibition, % at 4.98 µM. actives 57% (n = 1,200);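 active means mean inhibition above the low-control mean inhibition plus three low-control SD, cut at about 11% in these data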;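 further: 0% = DMSO only wells and 100% = clavulanate high control wells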
* marks the source's active call; other numbers are inactive results; · = not tested or not shown.

SMILES	MC4R antagonist	TLR9-MyD88 inh	MC4R ag barr	TLR4-MyD88 BLA	NOD2-RIPK2 inh	TLR9-MyD88 conf	BLA counter-1	TLR9 CHO tox	NOD2 RIPK2 conf	BLA counter-2	others
O=C(c1ccc(Cl)c([N+](=O)[O-])c1)N(Cc1ccccc1)C1CCS(=O)(=O)C1 (centres undefined)	17	-5	1	-3	-7	·	·	·	·	·
Clc1ccc(/C=N/NC2=Nc3cccc4cccc2c34)cc1	-6	29*	16*	5	11	14	12	7	·	·	MC4R barr ag=22*;MOR-DOR barr ag=8
CN(C)CCCN(C(=O)CCOc1ccccc1)c1nc2c(F)cccc2s1	-10	22*	-3	19	48*	3	3	68*	27*	0
COC(=O)c1ccccc1NC(=O)c1nc(S(=O)(=O)Cc2ccccc2)ncc1Cl	7	8	-4	·	2	·	·	·	·	·
Cc1ccc(CS(=O)(=O)c2ncc(Cl)c(C(=O)Nc3ccc(OC(F)F)cc3)n2)cc1	40*	36*	-4	·	94*	24*	15	95*	80*	21*	cAMP nonselect=23*;MC4R antag conf=13
C=CCn1c(O)c(C2=c3ccccc3=NC2=O)c2ccccc21	-15	21*	-1	·	77*	27*	-1	98*	80*	-1
COc1ccc2nc(C)cc(N/N=C/c3ccc(F)cc3)c2c1	9	23*	9.2*	·	49*	26*	38	19*	67*	68*
COc1ccc(OC)c(-c2cc(C(=O)Nc3c(C)nn(Cc4ccc(Cl)cc4)c3C)no2)c1	-1	0	0	-7	1	·	·	·	·	·
COC(C(=O)Nc1ccc(S(=O)(=O)Nc2cccc3ccccc23)cc1)c1ccccc1 (centres undefined)	10	-1	-2	13	-1	·	·	·	·	·
O=Nc1c(O)n(Cc2cccc(C(F)(F)F)c2)c2ccccc12	6	33*	11*	12	13	9	9	2	·	·	MC4R barr ag=8;MOR-DOR barr ag=9
